In ChEMBL document CHEMBL2331228, “Synthesis and insight into the structure-activity relationships of chalcones as antimalarial agents” (J Med Chem, 2013):
≈ marks a conversion by molar mass, not a printed value. Calls of active or inactive are those of the source. No cut-off for these calls is given here.

Experiments:
[1] = tested on: Plasmodium falciparum; test: Antimalarial activity against schizont stage of chloroquine-sensitive Plasmodium falciparum 3D7 after more than 40 hrs by Giemsa staining-based light microscopic analysis; assay type: functional; conditions: 3D7, 40 h
How it was run: (§1)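 Ring stages (5% D-sorbitol synchronized) of 3D7 were grown in RPMI with 10% FBS, gentamycin and Fungizone at 37 °C under CO2. They were exposed in duplicate to compound (DMSO stock, 5 mg/mL) at 2, 10 and 50 μg/mL, with 3% cell suspension and 1% parasitized cells, for >40 h. Giemsa-stained thin smears were counted for schizonts. MIC is the lowest concentration giving 100% inhibition of schizont maturation.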

[2] = tested on: Plasmodium falciparum; test: Antimalarial activity against schizont stage of chloroquine-sensitive Plasmodium falciparum 3D7 assessed as reduction in parasitemia at 50 ug/ml after more than 40 hrs by Giemsa staining-based light microscopy; assay type: functional; parameters: scale not given: the % may be the effect or the level left; how it was run: as §1
[3] = tested on: Plasmodium falciparum; test: Antimalarial activity against schizont stage of chloroquine-sensitive Plasmodium falciparum 3D7 assessed as reduction in parasitemia at 10 ug/ml after more than 40 hrs by Giemsa staining-based light microscopy; assay type: functional; parameters: scale not given: the % may be the effect or the level left; how it was run: as §1
[4] = Selectivity index, ratio of CC50 for african green monkey Vero C1008 cells to IC50 for Plasmodium falciparum K1; assay type: functional
How it was run: (§2)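 SI = CC50 (Vero, 72 h MTT) / IC50. IC50 comes from a 72 h SYBR Green I fluorescence assay: seven 2-fold dilutions in duplicate, 2% cell suspension at 0.8% parasitemia, and Logit regression of the dose-response.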

[5] = tested on: Plasmodium falciparum; test: Antimalarial activity against schizont stage of chloroquine-sensitive Plasmodium falciparum 3D7 after 72 hrs by SYBR Green I-based fluorescence assay; assay type: functional, organism-based; conditions: 3D7, 72 h
How it was run: (§3)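 Parasites cultured in RPMI with 10% FBS, gentamycin and Fungizone (pH 7.2) at 37 °C in CO2. Compounds from DMSO stock (5 mg/mL). Seven 2-fold serial dilutions, duplicate wells. Cells added at 2% hematocrit, 0.8% parasitemia; uninfected-cell wells kept as background. After 72 h, lysis buffer with SYBR Green I, 1 h at 37 °C, fluorescence read. IC50 by logit regression of dose-response.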

[6] = tested on: Plasmodium yoelii; test: Antimalarial activity against chloroquine-resistant Plasmodium yoelii N-67 infected in Swiss mouse assessed as mean survival time at 3 mg/kg/day, im administered for 3 days (reference value: 9.20 +/- 0.44 days); assay type: functional; conditions: route intramuscular
[7] = Selectivity index, ratio of CC50 for african green monkey Vero C1008 cells to IC50 for Plasmodium falciparum 3D7; assay type: functional; how it was run: as §2
[8] = tested on: Plasmodium yoelii; test: Antimalarial activity against chloroquine-resistant Plasmodium yoelii N-67 infected in Swiss mouse assessed as reduction in parasitemia at 3 mg/kg/day, im administered for 3 days measured on day 4 relative to control; assay type: functional; parameters: scale not given: the % may be the effect or the level left; conditions: route intramuscular
[9] = tested on: Plasmodium falciparum; test: Resistance ratio of IC5O for Plasmodium falciparum K1 to IC50 for Plasmodium falciparum 3D7; assay type: functional
How it was run: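 Ratio of K1 IC50 to 3D7 IC50. Both come from the 72 h SYBR Green I fluorescence assay: seven 2-fold dilutions in duplicate, 0.8% parasitemia, IC50 by logit regression.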

[10] = Cytotoxicity against african green monkey Vero C1008 cells after 72 hrs by MTT assay; assay type: cell-based; conditions: chlorocebus sabaeus
How it was run: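 Vero (C1008) cells were incubated with dilutions of compound for 72 h and read by MTT. CC50 was obtained by nonlinear regression.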

[11] = tested on: Plasmodium falciparum; test: Inhibition of Plasmodium falciparum recombinant Falcipain-3 using Z-LR-AMC as substrate at low concentration after 30 mins by microplate reader analysis
[12] = tested on: Plasmodium yoelii; test: Antimalarial activity against chloroquine-resistant Plasmodium yoelii N-67 infected in Swiss mouse assessed as reduction in parasitemia at 50 mg/kg/day, ip administered for 3 days measured on day 4 relative to control; assay type: functional; parameters: scale not given: the % may be the effect or the level left; conditions: route intraperitoneal
[13] = tested on: Plasmodium yoelii; test: Antimalarial activity against chloroquine-resistant Plasmodium yoelii N-67 infected in Swiss mouse assessed as mean survival time of host at 50 mg/kg/day, ip administered for 3 days (reference value: 9.20 +/- 0.44 days); assay type: functional; conditions: route intraperitoneal
[14] = tested on: Plasmodium falciparum; test: Activation of Plasmodium falciparum recombinant Falcipain-3 using Z-LR-AMC as substrate at high concentration after 30 mins by microplate reader analysis
[15] = Inhibition of Plasmodium falciparum recombinant Falcipain-2 using Z-LR-AMC as substrate after 30 mins by microplate reader analysis
[16] = tested on: Plasmodium falciparum; test: Antimalarial activity against chloroquine-resistant Plasmodium falciparum K1 after 72 hrs by SYBR Green I-based fluorescence assay; assay type: functional, organism-based; conditions: K1, 72 h; how it was run: as §3

Row | Structure (SMILES) | MIC [1] [µM] | also measured
1 | COCOc1ccc(/C=C/C(=O)c2cc(CC=C(C)C)c(O)cc2O)cc1 | 27.2 (≈ 10 µg/mL) | 
2 | CC1(C)CCc2cc(C(=O)/C=C/c3ccc([N+](=O)[O-])cc3)c(O)cc2O1 | > 28.3 | Activity [3]: <100%
3 | CCO[C@H]1O[C@@H]2O[C@@]3(C)CC[C@H]4[C@H](C)CC[C@@H]([C@H]1C)[C@@]24OO3 [ARTEMOTIL] |  | Ratio CC50/IC50 [4]: 124857; IC50 [5]: 0.00137 µM; MST [6]: >28 days; Ratio CC50/IC50 [7]: 98720; Activity [8]: 100%; Ratio IC50 [9]: 0.79; CC50 at 72 h [10]: 136 µM
4 | CC(C)=CCCC1(C)C=Cc2c(ccc(C(=O)/C=C/c3ccc4oc(C(=O)c5ccccc5)cc4c3)c2O)O1 (stereo not given) | 19.3 (≈ 10 µg/mL) | 
5 | CC1(C)C=Cc2c(ccc(C(=O)/C=C/c3cnc4ccccc4c3)c2O)O1 | > 140 | Activity [2]: <100%
6 | CCOc1ccc(/C=C/C(=O)c2ccc3c(c2O)C=CC(C)(C)O3)cc1 | > 143 | Activity [2]: <100%
7 | CC1(C)C=Cc2c(ccc(C(=O)/C=C/c3ccc(F)cc3F)c2O)O1 | > 146 | Activity [2]: <100%
8 | CC(C)=CCCC1(C)C=Cc2c(ccc(C(=O)/C=C/c3cc(Cl)cc(Cl)c3)c2O)O1 (stereo not given) | 113 (≈ 50.2 µg/mL) | 
9 | COc1ccc(C(=O)c2cc3cc(/C=C/C(=O)c4ccc5c(c4O)C=CC(C)(CCC=C(C)C)O5)ccc3o2)cc1 (stereo not given) | > 91.2 | Activity [2]: <100%
10 | CC(C)=CCCC1(C)C=Cc2ccc(O)c(C(=O)CCc3cc(C=O)ccc3O)c2O1 (stereo not given) | 9.12 (≈ 3.84 µg/mL) | 
11 | CC(C)=CCCC1(C)C=Cc2c(ccc(C(=O)/C=C/c3ccc(O)c(C=O)c3)c2O)O1 (stereo not given) | 0.59 (≈ 0.247 µg/mL) | Ratio CC50/IC50 [4]: 9; IC50 [5]: 0.125 µM; inhibition [11]: Active; Activity [12]: 89%; MST [13]: 12.33 days; Activity [14]: Active; IC50 [15]: 5.5 µM; IC50 [16]: 1.09 µM; Ratio CC50/IC50 [7]: 79; Ratio IC50 [9]: 8.7; CC50 at 72 h [10]: 9.9 µM
12 | COc1ccc(/C=C/C(=O)c2ccc3c(c2O)C=CC(C)(CCC=C(C)C)O3)cc1OC (stereo not given) | 115 (≈ 50.1 µg/mL) | 

More lines, main results first:

Row | MIC [1] [µM] | Structure (SMILES) | also measured
13 | > 148 | COc1ccc(CCC(=O)c2ccc3c(c2O)C=CC(C)(C)O3)cc1 | Activity [2]: <100%
14 | 25.8 (≈ 10 µg/mL) | CC(C)=CCCC1(C)C=Cc2c(ccc(/C=C/C(=O)c3cccc(C)c3)c2O)O1 (stereo not given) | 
15 | 136 (≈ 50.1 µg/mL) | CCOc1cc(F)ccc1/C=C/C(=O)c1ccc2c(c1O)C=CC(C)(C)O2 | 
16 | 24.9 (≈ 10 µg/mL) | CC(C)=CCCC1(C)C=Cc2c(ccc(/C=C/C(=O)c3ccc(C)c(C)c3)c2O)O1 (stereo not given) | 
17 | > 123 | CC(C)=CCCC1(C)C=Cc2c(ccc(C(=O)/C=C/c3ccc(Cl)cc3)c2O)O1 (stereo not given) | Activity [2]: <100%
18 | 5.27 (≈ 2 µg/mL) | CC(C)CCCC1(C)CCc2c(ccc(C(=O)/C=C/c3cccnc3)c2O)O1 (stereo not given) | 
19 | 130 (≈ 50.2 µg/mL) | CC1(C)C=Cc2c(ccc(C(=O)/C=C/c3ccc(Br)cc3)c2O)O1 | 
20 | 142 (≈ 50.1 µg/mL) | CC(C)=CCc1cc(C(=O)/C=C/c2ccc(N(C)C)cc2)c(O)cc1O | 
21 | 146 (≈ 50.1 µg/mL) | CC(C)=CCc1cc(C(=O)/C=C/c2ccc(Cl)cc2)c(O)cc1O | 
22 | 5.34 (≈ 2 µg/mL) | CC1(C)C=Cc2c(ccc(C(=O)/C=C/c3ccc(Cl)cc3Cl)c2O)O1 | 
23 | 32.6 (≈ 10 µg/mL) | CC1(C)C=Cc2c(ccc(C(=O)/C=C/c3ccccn3)c2O)O1 | 
24 | 5.01 (≈ 2 µg/mL) | CC(C)=CCCC1(C)C=Cc2c(ccc(C(=O)/C=C/c3ccc(C#N)cc3)c2O)O1 (stereo not given) | 
25 | 21.6 (≈ 10 µg/mL) | COCOc1ccc(/C=C/C(=O)c2ccc3c(c2O)C=CC(C)(CCC=C(C)C)O3)cc1C=O (stereo not given) | 
26 | 32.4 (≈ 10 µg/mL) | CC1(C)CCc2cc(C(=O)/C=C/c3cccnc3)c(O)cc2O1 | 
